A short description of data set [1]: Lethal dose against Plasmodium vinckei in mice (Mus musculus) after intraperitoneal administration. The class given is toxicity. As to conditions: in vivo, ip.
For a further data set, the system named is Mus musculus. The data set can be described thus: In vivo effective dose against Plasmodium vinckei in mice (Mus musculus) after intraperitoneal administration of the compound. Format: functional. As to conditions: ip. In outline: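 Modified Peters 4-day suppressive test in female Swiss mice infected with P. vinckei petteri (279BY). Dosing was ip, once daily for 4 days. Controls received an equal volume of vehicle. Parasite growth was assessed on the day after the last treatment. ED₅₀ is the dose giving 50% growth inhibition relative to control.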

The next data set concerns Plasmodium falciparum. In words: In vitro inhibition of Plasmodium falciparum. The class given is functional, organism-based. In outline: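 [³H]-hypoxanthine incorporation assay on the Nigerian strain of P. falciparum, run as described in earlier work. IC₅₀ is the concentration giving 50% inhibition of incorporation.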
Data set [2] can be described thus: Ratio of LD50 to ED50 expressed as TI. Format: ADME. As to conditions: mouse. In outline: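 Therapeutic index calculated as LD50/ED50. ED50 came from a modified 4-day suppressive test against P. vinckei petteri (279BY) in female Swiss mice, dosed ip once daily for 4 days. It is the dose giving 50% inhibition of parasite growth versus vehicle-treated controls, read the day after the last dose. LD50 came from tolerance after ip administration in mice.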

`COCCc1sc[n+](CCCCCCCCCCCC[n+]2csc(CCOC)c2C)c1C.[I-].[I-]`: in data set [1], the median lethal dose (LD50) was determined as 1.2 mg/kg. In the data set with Mus musculus, this molecule registered a 50% effective dose (ED50) of 0.14 mg/kg. This molecule yielded an IC50 in the data set with Plasmodium falciparum of 0.65 nM. For the same molecule, the TI in data set [2] is given as 5%.
In the data set on Plasmodium falciparum, `Cc1c(CCOC(C)C)sc[n+]1CCCCCCCCCCCC[n+]1csc(CCOC(C)C)c1C` registered an IC50 of 4.8 nM. This counts as single-digit nanomolar.
Still for that read-out and setting: then `COCCc1sc[n+](CCCCc2ccc(CCCC[n+]3csc(CCOC)c3C)cc2)c1C`, with 5 nM.
In turn, `Cc1c(CCO)sc[n+]1CCCCCCCC[n+]1csc(CCO)c1C` had an IC50 with Plasmodium falciparum of 362 nM.
Same read-out and setting: the result for `CCOC(=O)Cc1c(CCCCCCCCCCCCc2sc[n+](Cc3ccccc3)c2CC(=O)OCC)sc[n+]1Cc1ccccc1` reads 250 nM.
In the data set on Mus musculus, `COC(=O)CCC(=O)OCCc1sc[n+](CCCCCCCCCCCC[n+]2csc(CCOC(=O)CCC(=O)OC)c2C)c1C.[I-].[I-]` displayed a median effective dose (ED50) of 3.1 mg/kg. This molecule gave a half-inhibitory concentration (IC50) in the data set with Plasmodium falciparum of 5 nM.
As for `c1ccc2c(c1)sc[n+]2CCCCCCCCCCCC[n+]1csc2ccccc21`, it took 2300 nM to reach half-maximal inhibition in the data set with Plasmodium falciparum (IC50).
`COCCc1sc[n+](CCCCCCCC[n+]2csc(CCOC)c2C)c1C`: in the data set with Plasmodium falciparum, the IC50 is 87.5 nM.
The molecule `CCc1sc[n+](CCCCCCCCCCCC[n+]2csc(CC)c2C)c1C.[I-].[I-]` came in with a 50% effective dose (ED50) in the data set on Mus musculus of 0.4 mg/kg. The molecule further gave a half-inhibitory concentration (IC50) in the data set on Plasmodium falciparum of 1.6 nM.
For `COCCc1sc[n+](CCCCCCCCCC[n+]2csc(CCOC)c2C)c1C`, the IC50 in the data set on Plasmodium falciparum turned out to be 8.9 nM. That is a single-digit nanomolar value.
Molecule `Cc1csc[n+]1CCCCCCCCCCCC[n+]1cscc1C.[I-].[I-]` showed a median effective dose (ED50) in the data set on Mus musculus of 2.6 mg/kg. Moreover, the IC50 with Plasmodium falciparum came to 3 nM.
Taken in the same sequence, the figures for `Cc1sc[n+](CCCCCCCCCCCC[n+]2csc(C)c2C)c1C.[I-].[I-]` were 1 mg/kg and 1.5 nM.
As to `Cc1c(CCOCCCCCCOCCc2sc[n+](C)c2C)sc[n+]1C`, half-maximal inhibition in the data set on Plasmodium falciparum (IC50) required 275 nM.
As for `CC(=O)OCCc1sc[n+](CCCCCCCCCCCC[n+]2csc(CCOC(C)=O)c2C)c1C.[I-].[I-]`, it took a dose of 0.7 mg/kg to reach the 50% effect level in the data set on Mus musculus (ED50). Further, in the data set on Plasmodium falciparum, the midpoint of inhibition, the IC50, lay at 3.1 nM.
Turning to `CCCCCCCCCCCC[n+]1csc(CCOC)c1C`, the midpoint of inhibition in the data set with Plasmodium falciparum, the IC50, lay at 75 nM.
Same read-out and setting: the result for `COCCc1sc[n+](CCCCCCCCCCCCCCCC[n+]2csc(CCOC)c2C)c1C` reads 1.1 nM.
Still for that read-out and setting: then `CCOC(=O)Cc1c(CCCCCCCCCCCCc2sc[n+](C)c2CC(=O)OCC)sc[n+]1C`, with 22 nM.
The same measure, in the same setting: then `Cc1c(CCO)sc[n+]1CCCCCCCCCC[n+]1csc(CCO)c1C`, with 34 nM.
In data set [1], `Cc1c(CCO)sc[n+]1CCCCCCCCCCCC[n+]1csc(CCO)c1C.[I-].[I-]` displayed a median lethal dose (LD50) of 1.2 mg/kg. Besides, in the data set on Mus musculus, the 50% effective dose (ED50) worked out at 0.2 mg/kg. Besides, in the data set with Plasmodium falciparum, the 50% inhibitory concentration (IC50) was determined as 2.25 nM. Also, the TI in data set [2] is reported as 5%.
In the case of `C[N+]1(CCCCCCCCCCCCCCCC[N+]2(C)CCCC2)CCCC1.[Br-].[Br-]`, the ED50 in the data set with Mus musculus is 0.22 mg/kg. In the data set with Plasmodium falciparum, this molecule had an IC50 of 0.65 nM.
Regarding `CCOCCc1sc[n+](CCCCCCCCCCCC[n+]2csc(CCOCC)c2C)c1C`, the midpoint of inhibition in the data set with Plasmodium falciparum, the IC50, lay at 1.6 nM.
On the same count and under the same terms, then `Cc1c(CCCl)sc[n+]1CCCCCCCCCCCC[n+]1csc(CCCl)c1C`, with 10 nM; and `Cc1c(CCOCCCCCCOCCc2sc[n+](Cc3ccccc3)c2C)sc[n+]1Cc1ccccc1`, with 36 nM; and `c1ccc(-c2csc[n+]2CCCCCCCCCCCC[n+]2cscc2-c2ccccc2)cc1`, with 1800 nM.
`CCCCCCCCCCCC[n+]1csc(CCO)c1C` gave an IC50 in the data set on Plasmodium falciparum of 70 nM.
Take `CCN(CC)CCCC(C)Nc1ccnc2cc(Cl)ccc12` (stereo not drawn) [CHLOROQUINE]: it took a dose of 1.1 mg/kg to reach the 50% effect level in the data set with Mus musculus (ED50).

By LD50 is commonly meant the dose expected to kill half of the subjects tested. The ED50 is the dose that gives a 50% effect, or the effect in half of the subjects. By IC50 is commonly meant the concentration that inhibits the measured activity by half. A higher IC50 goes with weaker potency.
